Data from ChEMBL document CHEMBL1123563, “New antifilarial agents. 1. Epoxy sulfonamides and ethynesulfonamides” (J Med Chem, 1987).
pEC50: −log10 of the molar value. Active and inactive are the calls of the source.

Tests used:
[1] = Effective concentration of compound necessary to kill 50% of infective larvae of Molinema dessetae after 7 days was determined in vitro; Value ranges from 20-100; format: functional
How it was run: (§1)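 Infective larvae from the intermediate host were decontaminated and held 20 per 1.5 mL in a biphasic medium: L929 feeder layer with RPMI and fetal calf serum (90:10), plus penicillin and streptomycin. Compound solutions at several concentrations were made in DMSO, and 10 μL of each was added. After 7 days, survival was corrected by control, in duplicate runs. EC ranges are given in μM.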

[2] = Antifilarial activity against Molinema dessetae in vivo in Proechimys oris the natural host at a dose of 50 mg/kg subcutaneously once a day for 5 days. Value is expressed as number of infected P. oris.; format: functional; settings: route subcutaneous
How it was run: (§2)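 Proechimys oris of both sexes were each infected with 200 infective larvae dissected from Aedes aegypti mosquitoes. Microfilaremia was checked, and the rodents were treated 150–180 days post-infection. Compound was given subcutaneously as a 1% carboxymethylcellulose suspension once daily for 5 consecutive days. Microfilaremia was followed for 6 weeks, then adult male and female worms were counted at autopsy. A compound was scored active if no males and ≤1.6 females were found (p = 0.12).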

molinema dessetae [3] = test: Antifilarial activity against Molinema dessetae in vivo against male adult worms at a dose of 50 mg/kg subcutaneously once a day for 5 days; Inactive; format: functional, organism-based; set-up: dose 50 mg/kg; how it was run: as §2
molinema dessetae [4] = test: Antifilarial activity against Molinema dessetae in vivo against female adult worms at a dose of 200 mg/kg subcutaneously once a day for 5 days; Active; format: functional, organism-based; set-up: dose 200 mg/kg; how it was run: as §2
molinema dessetae [5] = test: Antifilarial activity against Molinema dessetae in vivo against male adult worms at a dose of 200 mg/kg subcutaneously once a day for 5 days; Active; format: functional, organism-based; set-up: dose 200 mg/kg; how it was run: as §2
[6] = Antifilarial activity against Molinema dessetae in vivo in Proechimys oris the natural host at a dose of 200 mg/kg subcutaneously once a day for 5 days. Value is expressed as number of infected P. oris.; format: functional; settings: route subcutaneous; how it was run: as §2
molinema dessetae [7] = test: Effective concentration of compound necessary to kill 90% of infective larvae of Molinema dessetae after 7 days was determined in vitro; Value ranges from 100-500; format: functional; how it was run: as §1
[8] = Antifilarial activity against Molinema dessetae in vivo in Proechimys oris the natural host at a dose of 1000 mg/kg subcutaneously once a day for 5 days. Value is expressed as number of infected P. oris.; format: functional; settings: route subcutaneous
[9] = Effective concentration of compound necessary to kill 50% of infective larvae of Molinema dessetae after 7 days was determined in vitro; format: functional
molinema dessetae [10] = system: molinema dessetae;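 note: in vitro assay on infective-stage larvae, EC90 being the concentration lethal to 90% of larvae after 7 days of exposure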
molinema dessetae [11] = test: Antifilarial activity against Molinema dessetae in vivo against female adult worms at a dose of 1000 mg/kg subcutaneously once a day for 5 days; Active; format: functional, organism-based; set-up: dose 1000 mg/kg
molinema dessetae [12] = test: Antifilarial activity against Molinema dessetae in vivo against male adult worms at a dose of 1000 mg/kg subcutaneously once a day for 5 days; Active; format: functional, organism-based; set-up: dose 1000 mg/kg

Row | Compound | pEC50 [1] | Activity [2] | Activity (molinema dessetae [3]) | Activity (molinema dessetae [4]) | Activity (molinema dessetae [5]) | Activity [6] | EC90 (molinema dessetae [7]) | Activity [8] | pEC50 [9] | EC90 (molinema dessetae [10]) | Activity (molinema dessetae [11]) | Activity (molinema dessetae [12])
1 | CN(C)S(=O)(=O)[C@@H]1O[C@H]1c1ccccc1 | 4.00 | 2 | inactive | Active | Active | 2 | 500 µM |  |  |  |  | 
2 | C[C@@H]1O[C@@H]1P(=O)([O-])[O-].[Na+].[Na+] [PHOSPHOMYCIN DISODIUM] |  |  |  |  |  |  |  | 2 | < 3.30 | > 500 µM | Active | Active
